Drawing on ChEMBL document CHEMBL1125488, “Synthesis of the acridone alkaloids glyfoline and congeners. Structure-activity relationship studies of cytotoxic acridones” (J Med Chem, 1992), this text covers IC50 for 14 compounds.

Several values for one entry are separate records, joined by “and”; a condition that tells them apart may be missing. Equal values may be shown once. A value given as a limit tells only on which side of the number the result lay.

The first assay deals with HL-60. The experiment in a line: Ability to inhibit human leukemic HL-60 cell growth in culture. Type of assay: functional, cell-based. The settings on record: Homo sapiens, HL-60. Put shortly:
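HL-60 cells seeded at 1.5 × 10^5/mL in RPMI 1640 and exposed to compound at 0.0025–0.05 mg/mL (in 0.1% DMSO). Incubation was 72 h at 37 °C under humidified 5% CO2. Viable cells were counted by trypan blue exclusion on a hemocytometer. IC50 was the median-effect concentration, taken from a median-effect plot of fractional inhibition over three to five dose-effect levels.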
A word on the IC50: it is the concentration that gives 50% inhibition. The compound `COc1c(OC)c(OC)c2c(c1O)c(=O)c1cc(N)ccc1n2C` came in with an IC50 of 44.4 µM.
Still for that read-out and setting: for `COc1c(OC)c(OC)c2c(c1O)c(=O)c1cc([N+](=O)[O-])ccc1n2C` the value was > 100 µM; for `COc1cc2c(c3c1c(=O)c1ccccc1n3C)C=CC(C)(C)O2` [ACRONINE], 26.2 µM; for `COc1c(OC)c(O)c2c(O)c3ccc(O)c(OC)c3nc2c1OC`, > 100 µM.
On the same count and under the same terms, under `COc1c(OC)c(OC)c2c(c1O)c(=O)c1ccc(N(C)C)cc1n2C` stands 9.4 µM.
Turning to `COc1c(OC)c(OC)c2c(c1O)c(=O)c1cccc(OC)c1n2C`, the IC50 worked out at 12.8 µM.
Same read-out and setting: under `COc1c(OC)c(OC)c2c(c1O)c(=O)c1ccc(O)c(OC)c1n2C` [GLYFOLINE] stands 2.2 µM; under `CNc1ccc2c(=O)c3c(O)c(OC)c(OC)c(OC)c3n(C)c2c1`, 10.6 µM.
As to `COc1ccc2c(=O)c3c(OC)c(OC)c(OC)c(OC)c3n(C)c2c1OC`, half-maximal inhibition (IC50) was put at 23.3 µM.
On the same count and under the same terms, for `COc1c(OC)c(OC)c2c(c1O)c(=O)c1ccc(N)cc1n2C` the value was 11.6 µM; for `COc1ccc2c(=O)c3c(O)c(OC)c(OC)c(OC)c3n(C)c2c1OC`, 3.4 µM.
For the compound `COc1c(OC)c(OC)c2c(c1O)c(=O)c1ccc([N+](=O)[O-])cc1n2C`, the concentration for half-maximal inhibition (IC50) was > 100 µM.
`CCN(CC)CCn1c2c(OC)c(O)ccc2c(=O)c2c(O)c(OC)c(OC)c(OC)c21` came in with an IC50 of 62.2 µM.

Staying with this assay, now noted: hl-60.
Turning to `COc1c(OC)c(OC)c2c(c1OC)c(=O)c1ccc(O)c(OC)c1n2C`, the IC50 is 91.9 µM and 23.7 µM.
